Screening data from PubChem.
RGS4 act – potentiators or activators of RGS4. HEK293 M3R/inducible RGS4, carbachol calcium flux Fluo4; stronger effect = lower value. B-score at 10 µM. 310,000 tested, 0.92% active. AID 463111;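 active = B-score of the integrated calcium signal more than 4 SD below the library mean, with starting fluorescence not abnormally high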;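 note: negative B-score means reduced calcium response which marks RGS4 activation or potentiation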
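Test system: HEK293 cells with stable M3R and inducible RGS4; also added: carbachol at ECmax as muscarinic agonist stimulus; schedule: dye loading 30 min 37 °C, buffer rest 30 min RT; technique: kinetic calcium fluorescence imaging with Fluo4-AM dye, 2 µM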
MrgX1 PAM – allosterically activates human MrgX1 receptor signaling; MrgX1-HEK293, Fluo-4 calcium flux, FDSS; stronger effect = higher value; 310,000 tested, 0.63% active; B-score at 10 µM; Q96LB2;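 active = plate-corrected calcium response at least 3 library SD above typical, normal starting fluorescence, not activating the receptor alone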;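 note: compound read alongside a low EC10 to EC30 dose of BAM8-22 agonist; peak minus trough fluorescence over baseline measured at the second addition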
Target sequence (Q96LB2 whole entry, looked up): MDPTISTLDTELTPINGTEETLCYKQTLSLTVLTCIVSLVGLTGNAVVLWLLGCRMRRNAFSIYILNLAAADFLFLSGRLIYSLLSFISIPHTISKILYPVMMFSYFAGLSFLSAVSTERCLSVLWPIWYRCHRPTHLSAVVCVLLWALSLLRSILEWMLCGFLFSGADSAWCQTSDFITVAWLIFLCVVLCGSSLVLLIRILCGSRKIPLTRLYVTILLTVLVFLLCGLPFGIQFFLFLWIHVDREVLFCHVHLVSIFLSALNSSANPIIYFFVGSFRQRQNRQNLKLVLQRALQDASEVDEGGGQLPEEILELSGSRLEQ
MrgX1 agonist – agonists of human MrgX1 receptor; MrgX1-HEK293 cells, Fluo-4 calcium fluorescence, agonist mode; stronger effect = higher value; B-score at 10 µM; 310,000 tested, 0.44% active; AID 588627;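 active = calcium response B-score plate-corrected fluorescence ratio at least 3 library SD, with starting fluorescence B-score inside 5 SD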
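Assay system: MrgX1-expressing HEK293 cells / Amount: fifteen thousand cells per well / Doses: test compound in the initial addition of three / Timing: cells plated overnight, dye loaded 0.5 h 37 °C, 0.5 h room temperature / Technique: kinetic calcium dye fluorescence, Fluo-4 NW / Control set: positive and negative controls per plate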
MrgX1 antagonist – human MrgX1 receptor antagonism, primary screen | MRGX1-HEK293 calcium flux, Fluo-4, BAM8-22 antagonism; stronger effect = lower value | B-score at 10 µM | Q96LB2 | 310,000 tested, 1.3% active;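 active = calcium-response B-score plate-corrected more than 3 library SD below zero, starting fluorescence within 5 deviations, no agonist response on first addition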;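 note: peak minus trough fluorescence over baseline after final BAM8-22 challenge near maximal dose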
RGS4 inh – inhibitors of human RGS4; P49798; HEK293 M3R/RGS4 inducible, Fluo-4 calcium flux; stronger effect = higher value; triggered by carbachol at its EC20; B-score at 10 µM; 310,000 tested, 0.45% active; AID 463165;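 active = B-score, a plate-corrected calcium signal, over three deviations above library mean, with baseline fluorescence within five deviations of library mean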;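 note: RGS4 expression induced by doxycycline in cells with stable M3 receptor; B-score is computed from the integrated fluorescence ratio over baseline after carbachol; higher B-score means a larger calcium signal and so more RGS4 inhibition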
Target sequence (P49798 whole entry, looked up): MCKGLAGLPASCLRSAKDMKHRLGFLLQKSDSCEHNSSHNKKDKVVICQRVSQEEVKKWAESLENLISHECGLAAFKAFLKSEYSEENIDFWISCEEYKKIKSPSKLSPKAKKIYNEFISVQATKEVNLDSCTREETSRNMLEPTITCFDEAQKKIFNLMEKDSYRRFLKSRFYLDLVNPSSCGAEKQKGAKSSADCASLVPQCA
Starred values were filed as active, the others as inactive. Hits are enriched below; roughly 3.5% of the tested compounds scored in any of these assays.

Results for COc1cc(CNc2ccc(C(=O)O)cc2)cc(Br)c1OCC(=O)NC(C)(C)C ?
RGS4 act: inactive; MrgX1 PAM: inactive; MrgX1 agonist: inactive; MrgX1 antagonist: -5.3*; RGS4 inh: inactive

What do the screens show for `CCOc1ccc2[nH]cc(C(=O)NCc3ccccc3)c(=O)c2c1`?
RGS4 act: inactive; MrgX1 PAM: inactive; MrgX1 agonist: inactive; MrgX1 antagonist: inactive; RGS4 inh: inactive

How did O=C(Nc1nnc(CSCc2ccc(Cl)cc2)s1)c1cccc([N+](=O)[O-])c1 do in these assays?
RGS4 act: inactive; MrgX1 PAM: inactive; MrgX1 agonist: inactive; MrgX1 antagonist: -9.5*; RGS4 inh: inactive

What do the screens show for `CCN(CC)CCCNC(=O)CSc1c2c(nc3cc(Cl)ccc13)CCCC2`?
RGS4 act: -7.2*; MrgX1 PAM: inactive; MrgX1 agonist: inactive; MrgX1 antagonist: inactive; RGS4 inh: inactive

How did O=C(Nc1cccc(F)c1)c1ccc(S(=O)(=O)N2CCCCC2)cc1 do in these assays?
RGS4 act: inactive; MrgX1 PAM: inactive; MrgX1 agonist: inactive; MrgX1 antagonist: inactive; RGS4 inh: inactive

Results for Clc1ccc(-c2cn(-c3ccccc3)c3[n+]2CCS3)cc1 ?
RGS4 act: -8.7*; MrgX1 PAM: inactive; MrgX1 agonist: inactive; MrgX1 antagonist: inactive; RGS4 inh: inactive

Results for COCc1ccc(C(=O)N2CCCC(Nc3ccc(C(C)C)cc3)C2)o1 (configuration not stated) ?
RGS4 act: inactive; MrgX1 PAM: inactive; MrgX1 agonist: inactive; MrgX1 antagonist: inactive; RGS4 inh: inactive

How did CCn1c2ccc(C)cc2c2nnc(SCCN3CCCCC3)nc21 do in these assays?
RGS4 act: inactive; MrgX1 PAM: inactive; MrgX1 agonist: inactive; MrgX1 antagonist: inactive; RGS4 inh: inactive

What do the screens show for `COC(=O)c1cc(NC(=O)Cn2c(=O)oc3ccccc32)cc(C(=O)OC)c1`?
RGS4 act: inactive; MrgX1 PAM: inactive; MrgX1 agonist: inactive; MrgX1 antagonist: inactive; RGS4 inh: inactive

What do the screens show for `CC(C)CC(=O)Nc1ccc(S(=O)(=O)Nc2nccs2)cc1`?
RGS4 act: inactive; MrgX1 PAM: inactive; MrgX1 agonist: inactive; MrgX1 antagonist: inactive; RGS4 inh: inactive

What do the screens show for `Cc1ccccc1S(=O)(=O)Cc1ccc(C(=O)N(C)C2CCCCC2)o1`?
RGS4 act: inactive; MrgX1 PAM: inactive; MrgX1 agonist: inactive; MrgX1 antagonist: inactive; RGS4 inh: inactive

What do the screens show for `CC(=O)N(C)c1ccc(NC(=O)Nc2ccc(C)c(C)c2)cc1`?
RGS4 act: -7.4*; MrgX1 PAM: inactive; MrgX1 agonist: inactive; MrgX1 antagonist: inactive; RGS4 inh: inactive

Results for CCCCn1nc(NS(=O)(=O)c2cccc3nonc23)c2cc3cccc(C)c3nc21 ?
RGS4 act: inactive; MrgX1 PAM: 7.1*; MrgX1 agonist: inactive; MrgX1 antagonist: inactive; RGS4 inh: inactive

How did CC(C)NC(=O)Cn1cc(S(=O)(=O)N2CCCC2)c(S(=O)(=O)N2CCCC2)c1 do in these assays?
RGS4 act: inactive; MrgX1 PAM: inactive; MrgX1 agonist: inactive; MrgX1 antagonist: inactive; RGS4 inh: inactive

Results for CCOC(=O)C1C(=O)C=C(c2cccc(NS(C)(=O)=O)c2)CC1c1ccco1 (configuration not stated) ?
RGS4 act: inactive; MrgX1 PAM: inactive; MrgX1 agonist: inactive; MrgX1 antagonist: inactive; RGS4 inh: inactive

How did CCOc1ccc(NC(=O)CCC(=O)Oc2ccc(C)cc2)cc1 do in these assays?
RGS4 act: inactive; MrgX1 PAM: inactive; MrgX1 agonist: inactive; MrgX1 antagonist: inactive; RGS4 inh: inactive

What do the screens show for `O=C(c1cccs1)c1no[n+]([O-])c1C(=O)c1cccs1`?
RGS4 act: -7*; MrgX1 PAM: inactive; MrgX1 agonist: 99*; MrgX1 antagonist: inactive; RGS4 inh: inactive

Results for C/C(=N/NC(=O)c1ccncc1)C1=C(O)CC(C)(C)CC1=O ?
RGS4 act: inactive; MrgX1 PAM: inactive; MrgX1 agonist: inactive; MrgX1 antagonist: -4.7*; RGS4 inh: inactive

Results for COc1cccc(CNc2ccc(F)c([N+](=O)[O-])c2)c1O ?
RGS4 act: inactive; MrgX1 PAM: 18*; MrgX1 agonist: inactive; MrgX1 antagonist: inactive; RGS4 inh: inactive

What do the screens show for `CCOC(=O)C1=C(C)N=c2s/c(=C/c3cccc([N+](=O)[O-])c3O)c(=O)n2C1c1ccc(OC)cc1OC` (configuration not stated)?
RGS4 act: -8.4*; MrgX1 PAM: inactive; MrgX1 agonist: inactive; MrgX1 antagonist: inactive; RGS4 inh: inactive

How did CC(C)CCC(CC(C)O)c1n[nH]c(=S)n1-c1ccccc1 (configuration not stated) do in these assays?
RGS4 act: inactive; MrgX1 PAM: inactive; MrgX1 agonist: inactive; MrgX1 antagonist: -4.9*; RGS4 inh: inactive

What do the screens show for `O=C1CC(c2ccc(Cl)cc2)CC(=O)C1CS(=O)(=O)c1ccccc1` (configuration not stated)?
RGS4 act: -7.2*; MrgX1 PAM: inactive; MrgX1 agonist: inactive; MrgX1 antagonist: inactive; RGS4 inh: inactive

How did O=C(CN1CCN(Cc2ccc(F)cc2Cl)CC1)NCc1ccccc1 do in these assays?
RGS4 act: inactive; MrgX1 PAM: inactive; MrgX1 agonist: inactive; MrgX1 antagonist: inactive; RGS4 inh: inactive

Results for Cc1nn(-c2ccccc2)c(Cl)c1/C=C1\SC(=S)NC1=O ?
RGS4 act: inactive; MrgX1 PAM: inactive; MrgX1 agonist: inactive; MrgX1 antagonist: -4.9*; RGS4 inh: inactive

What do the screens show for `Cc1cc(NC(=O)CSc2ccnc(=O)[nH]2)no1`?
RGS4 act: inactive; MrgX1 PAM: inactive; MrgX1 agonist: inactive; MrgX1 antagonist: inactive; RGS4 inh: inactive

Results for CCOc1ccc(S(=O)(=O)NC(Cc2cnc[nH]2)C(=O)O)cc1 (configuration not stated) ?
RGS4 act: inactive; MrgX1 PAM: inactive; MrgX1 agonist: inactive; MrgX1 antagonist: -4.9*; RGS4 inh: inactive

What do the screens show for `COc1ccccc1C(=O)NC(=O)CSc1nnc(C)s1`?
RGS4 act: inactive; MrgX1 PAM: inactive; MrgX1 agonist: inactive; MrgX1 antagonist: inactive; RGS4 inh: inactive

How did O=C(CSCc1cccc(Br)c1)N/N=C/c1ccc2c(c1)OCO2 do in these assays?
RGS4 act: inactive; MrgX1 PAM: inactive; MrgX1 agonist: inactive; MrgX1 antagonist: -5.4*; RGS4 inh: inactive

How did Brc1ccccc1C1CC(c2ccccc2)=Nc2ccccc2N1 (configuration not stated) do in these assays?
RGS4 act: inactive; MrgX1 PAM: inactive; MrgX1 agonist: inactive; MrgX1 antagonist: inactive; RGS4 inh: inactive

Results for CN1CCc2c(sc3c2C(=O)NC(c2cccc(OC(=O)c4cccs4)c2)N3)C1 (configuration not stated) ?
RGS4 act: inactive; MrgX1 PAM: inactive; MrgX1 agonist: inactive; MrgX1 antagonist: inactive; RGS4 inh: inactive
